Reference: ChEMBL document CHEMBL5303300, “EUbOPEN Chemogenomics Library - Multiplex” (2023)
Values joined by “and” are separate entries in the source; they are usually repeats but may differ in a detail not shown here. Identical values can stand only once.

System: U2OS
Assay: Multiplex assay against U2OS
Type: toxicity, cell-based
Conditions: human, number of replicates 2
Procedure, shortened: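 On a CQ1 microscope at 37°C and 5% CO2, live cells were imaged after compound addition. They had been stained at seeding with Hoechst33342, BioTracker Green Microtubule Cytoskeleton Dye, MitoTracker Red and Annexin V Alexa Fluor 680. CellPathfinder machine-learning gating assigned cells to Hoechst high-intensity objects or normal cells, normal cells to healthy, pyknosed or fragmented nuclei, and pyknosed cells to mitotic or apoptotic. Tubulin, mitochondrial-mass and membrane-permeability phenotypes are per cents of healthy-nucleus cells.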

[1] = 12 h, 1 µM, compound concentration 1 uM
[2] = 12 h, 10 µM, compound concentration 10 uM
[3] = 24 h, 1 µM, compound concentration 1 uM
[4] = 24 h, 10 µM, compound concentration 10 uM
[5] = 48 h, 1 µM, compound concentration 1 uM
[6] = 48 h, 10 µM, compound concentration 10 uM

SMILES: CSc1cc2c(cc1C(F)(F)F)N(C(=O)Nc1cccnc1)CC2
- Population Apoptotic (%) [1]: 33% and 45%
- Population Healthy Nuclei (%) [1]: 61% and 90%
- Population Hoechst High Intensity Objects (%) [1]: 0%
- Population Membrane Permeable-Phenotype (%) [1]: 0% and 2%
- Population Mitochondria Different-Phenotype (%) [1]: 0% and 1%
- Population Mitotic Cells (%) [1]: 66% and 54%
- Population Normal (%) [1]: 100%
- Population Pyknosed Nuclei (%) [1]: 17% and 8%
- Population Tubulin-Different-Phenotype (%) [1]: 71% and 84%
- Population Apoptotic (%) [2]: 42% and 66%
- Population Healthy Nuclei (%) [2]: 82% and 50%
- Population Hoechst High Intensity Objects (%) [2]: 0% and 3%
- Population Membrane Permeable-Phenotype (%) [2]: 0% and 7%
- Population Mitochondria Different-Phenotype (%) [2]: 0%
- Population Mitotic Cells (%) [2]: 57% and 33%
- Population Normal (%) [2]: 100% and 96%
- Population Pyknosed Nuclei (%) [2]: 12% and 11%
- Population Tubulin-Different-Phenotype (%) [2]: 94% and 38%
- Population Apoptotic (%) [3]: 60% and 26%
- Population Healthy Nuclei (%) [3]: 69% and 89%
- Population Hoechst High Intensity Objects (%) [3]: 0%
- Population Membrane Permeable-Phenotype (%) [3]: 3% and 1%
- Population Mitochondria Different-Phenotype (%) [3]: 0%
- Population Mitotic Cells (%) [3]: 40% and 73%
- Population Normal (%) [3]: 100%
- Population Pyknosed Nuclei (%) [3]: 12% and 6%
- Population Tubulin-Different-Phenotype (%) [3]: 66% and 84%
- Population Apoptotic (%) [4]: 100% and 45%
- Population Healthy Nuclei (%) [4]: 66% and 88%
- Population Hoechst High Intensity Objects (%) [4]: 2% and 0%
- Population Membrane Permeable-Phenotype (%) [4]: 0% and 1%
- Population Mitochondria Different-Phenotype (%) [4]: 0% and 1%
- Population Normal (%) [4]: 97% and 100%
- Population Pyknosed Nuclei (%) [4]: 11% and 7%
- Population Tubulin-Different-Phenotype (%) [4]: 58% and 93%
- Population Apoptotic (%) [5]: 83% and 46%
- Population Fragmented Nuclei (%) [5]: 6% and 2%
- Population Healthy Nuclei (%) [5]: 83% and 90%
- Population Hoechst High Intensity Objects (%) [5]: 3% and 0%
- Population Membrane Permeable-Phenotype (%) [5]: 6% and 1%
- Population Mitochondria Different-Phenotype (%) [5]: 0%
- Population Normal (%) [5]: 96% and 100%
- Population Pyknosed Nuclei (%) [5]: 10% and 6%
- Population Tubulin-Different-Phenotype (%) [5]: 67% and 85%
- Population Apoptotic (%) [6]: 29% and 42%
- Population Fragmented Nuclei (%) [6]: 3% and 10%
- Population Healthy Nuclei (%) [6]: 89% and 75%
- Population Hoechst High Intensity Objects (%) [6]: 0% and 2%
- Population Membrane Permeable-Phenotype (%) [6]: 1% and 0%
- Population Mitochondria Different-Phenotype (%) [6]: 0%
- Population Mitotic Cells (%) [6]: 70% and 57%
- Population Normal (%) [6]: 100% and 98%
- Population Pyknosed Nuclei (%) [6]: 7% and 14%
- Population Tubulin-Different-Phenotype (%) [6]: 94% and 40%

SMILES: O=C(Nc1ccnc(NC(=O)C2CC2)c1)c1c(Cl)cccc1Cl
- Population Apoptotic (%) [1]: 33% and 84%
- Population Hoechst High Intensity Objects (%) [1]: 0%
- Population Membrane Permeable-Phenotype (%) [1]: 4% and 3%
- Population Mitochondria Different-Phenotype (%) [1]: 0% and 4%
- Population Normal (%) [1]: 100%
- Population Tubulin-Different-Phenotype (%) [1]: 81% and 83%
- Total Cell Count [1]: 114 and 143
- Population Apoptotic (%) [2]: 60% and 58%
- Population Healthy Nuclei (%) [2]: 36% and 74%
- Population Hoechst High Intensity Objects (%) [2]: 0%
- Population Mitochondria Different-Phenotype (%) [2]: 14% and 0%
- Population Mitotic Cells (%) [2]: 40% and 41%
- Population Normal (%) [2]: 100%
- Population Pyknosed Nuclei (%) [2]: 26% and 19%
- Population Tubulin-Different-Phenotype (%) [2]: 71% and 58%
- Population Apoptotic (%) [3]: 60% and 90%
- Population Hoechst High Intensity Objects (%) [3]: 0%
- Population Membrane Permeable-Phenotype (%) [3]: 4% and 3%
- Population Mitochondria Different-Phenotype (%) [3]: 0% and 2%
- Population Normal (%) [3]: 99% and 100%
- Population Pyknosed Nuclei (%) [3]: 3% and 12%
- Population Tubulin-Different-Phenotype (%) [3]: 76% and 90%
- Total Cell Count [3]: 131 and 182
- Population Apoptotic (%) [4]: 66% and 87%
- Population Healthy Nuclei (%) [4]: 32% and 62%
- Population Hoechst High Intensity Objects (%) [4]: 0%
- Population Mitochondria Different-Phenotype (%) [4]: 10% and 0%
- Population Mitotic Cells (%) [4]: 33% and 12%
- Population Normal (%) [4]: 100%
- Population Pyknosed Nuclei (%) [4]: 19% and 29%
- Population Tubulin-Different-Phenotype (%) [4]: 70% and 66%
- Population Apoptotic (%) [5]: 75% and 76%
- Population Healthy Nuclei (%) [5]: 32% and 82%
- Population Hoechst High Intensity Objects (%) [5]: 0%
- Population Membrane Permeable-Phenotype (%) [5]: 5% and 1%
- Population Mitochondria Different-Phenotype (%) [5]: 2% and 1%
- Population Mitotic Cells (%) [5]: 25% and 23%
- Population Normal (%) [5]: 99% and 100%
- Population Pyknosed Nuclei (%) [5]: 3% and 10%
- Population Tubulin-Different-Phenotype (%) [5]: 89% and 92%
- Population Apoptotic (%) [6]: 100% and 80%
- Population Hoechst High Intensity Objects (%) [6]: 0%
- Population Membrane Permeable-Phenotype (%) [6]: 16% and 14%
- Population Mitochondria Different-Phenotype (%) [6]: 16% and 6%
- Population Mitotic Cells (%) [6]: 0% and 20%
- Population Normal (%) [6]: 100% and 99%
- Population Pyknosed Nuclei (%) [6]: 23% and 35%
- Population Tubulin-Different-Phenotype (%) [6]: 50% and 68%

SMILES: CC(C)N1CCN(Cc2cnc(-c3cc(-c4cccc5[nH]ccc45)cc4[nH]ncc34)o2)CC1 [NEMIRALISIB]
- Population Apoptotic (%) [1]: 42% and 80%
- Population Fragmented Nuclei (%) [1]: 12% and 2%
- Population Healthy Nuclei (%) [1]: 70% and 85%
- Population Hoechst High Intensity Objects (%) [1]: 0%
- Population Membrane Permeable-Phenotype (%) [1]: 0% and 1%
- Population Mitochondria Different-Phenotype (%) [1]: 3% and 0%
- Population Mitotic Cells (%) [1]: 57% and 20%
- Population Normal (%) [1]: 100% and 99%
- Population Pyknosed Nuclei (%) [1]: 17% and 11%
- Population Tubulin-Different-Phenotype (%) [1]: 53% and 72%
- Population Apoptotic (%) [2]: 69% and 57%
- Population Fragmented Nuclei (%) [2]: 13%
- Population Healthy Nuclei (%) [2]: 62% and 65%
- Population Hoechst High Intensity Objects (%) [2]: 0%
- Population Membrane Permeable-Phenotype (%) [2]: 15% and 8%
- Population Mitotic Cells (%) [2]: 30% and 42%
- Population Normal (%) [2]: 100%
- Population Pyknosed Nuclei (%) [2]: 24% and 20%
- Population Tubulin-Different-Phenotype (%) [2]: 18% and 30%
- Population Apoptotic (%) [3]: 60% and 80%
- Population Fragmented Nuclei (%) [3]: 4% and 3%
- Population Healthy Nuclei (%) [3]: 72% and 87%
- Population Hoechst High Intensity Objects (%) [3]: 0%
- Population Membrane Permeable-Phenotype (%) [3]: 0% and 1%
- Population Mitochondria Different-Phenotype (%) [3]: 0% and 2%
- Population Mitotic Cells (%) [3]: 40% and 19%
- Population Normal (%) [3]: 100% and 99%
- Population Pyknosed Nuclei (%) [3]: 22% and 9%
- Population Tubulin-Different-Phenotype (%) [3]: 59% and 78%
- Population Apoptotic (%) [4]: 33% and 60%
- Population Fragmented Nuclei (%) [4]: 10%
- Population Healthy Nuclei (%) [4]: 52% and 55%
- Population Hoechst High Intensity Objects (%) [4]: 2% and 0%
- Population Membrane Permeable-Phenotype (%) [4]: 4% and 8%
- Population Mitochondria Different-Phenotype (%) [4]: 36% and 43%
- Population Mitotic Cells (%) [4]: 66% and 39%
- Population Normal (%) [4]: 97% and 99%
- Population Pyknosed Nuclei (%) [4]: 37% and 34%
- Population Tubulin-Different-Phenotype (%) [4]: 32% and 33%
- Population Apoptotic (%) [5]: 47% and 70%
- Population Fragmented Nuclei (%) [5]: 4% and 3%
- Population Healthy Nuclei (%) [5]: 74% and 88%
- Population Hoechst High Intensity Objects (%) [5]: 0%
- Population Membrane Permeable-Phenotype (%) [5]: 1% and 2%
- Population Mitochondria Different-Phenotype (%) [5]: 1% and 0%
- Population Mitotic Cells (%) [5]: 52% and 29%
- Population Normal (%) [5]: 100%
- Population Pyknosed Nuclei (%) [5]: 20% and 8%
- Population Tubulin-Different-Phenotype (%) [5]: 81% and 76%
- Population Apoptotic (%) [6]: 60% and 67%
- Population Fragmented Nuclei (%) [6]: 23% and 8%
- Population Healthy Nuclei (%) [6]: 25% and 55%
- Population Hoechst High Intensity Objects (%) [6]: 3% and 2%
- Population Membrane Permeable-Phenotype (%) [6]: 12% and 11%
- Population Mitochondria Different-Phenotype (%) [6]: 37% and 35%
- Population Mitotic Cells (%) [6]: 39% and 32%
- Population Normal (%) [6]: 96% and 97%
- Population Pyknosed Nuclei (%) [6]: 51% and 35%
- Population Tubulin-Different-Phenotype (%) [6]: 25% and 38%
